CHRM5 antagonist: blocks acetylcholine activation of human M5 receptor. P08912. CHO-hM5 cells, Fluo-8 calcium fluorescence, ACh EC80. inhibition, % at 3 µM. 360,000 tested, 0.59% active. AID 624040;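 active means inhibition above a per-plate cutoff, the mean of that plate's test compounds plus 3 SD, cut at about 27% in these data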;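 further: 0% = acetylcholine EC80 with DMSO and 100% = DMSO without agonist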
Target sequence (P08912 whole entry, looked up): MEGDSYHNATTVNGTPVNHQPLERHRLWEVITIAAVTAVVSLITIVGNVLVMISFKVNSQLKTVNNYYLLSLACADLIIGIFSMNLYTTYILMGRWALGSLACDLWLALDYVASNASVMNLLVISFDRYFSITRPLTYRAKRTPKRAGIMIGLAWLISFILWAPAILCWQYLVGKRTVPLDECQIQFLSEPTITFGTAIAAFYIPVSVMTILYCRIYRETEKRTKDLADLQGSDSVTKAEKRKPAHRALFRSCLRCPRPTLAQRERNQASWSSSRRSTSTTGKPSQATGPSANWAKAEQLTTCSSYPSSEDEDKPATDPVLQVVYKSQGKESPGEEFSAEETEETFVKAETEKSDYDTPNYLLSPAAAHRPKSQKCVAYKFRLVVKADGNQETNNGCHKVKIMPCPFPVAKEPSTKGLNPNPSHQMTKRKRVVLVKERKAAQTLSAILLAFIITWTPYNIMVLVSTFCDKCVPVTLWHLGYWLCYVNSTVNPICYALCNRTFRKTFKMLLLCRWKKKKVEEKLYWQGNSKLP
M4 antag: antagonists of human muscarinic M4 receptor (CHRM4) | 360,000 tested, 0.73% active | CHO-hM4 cells, ACh EC80, Fluo-8 calcium fluorescence | inhibition, % at 3 µM | P08173;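 active means inhibition above its plate's cutoff, the mean inhibition of sample wells plus 3 SD, cut at about 27% in these data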;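 further: 0% = acetylcholine EC80 with DMSO and 100% = DMSO without agonist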
CHRM4 PAM: potentiates acetylcholine response at human M4 receptor; activation, % at 3 µM; P08173; CHO-K1 hM4/Gqi5, Fluo-8 calcium fluorescence, ACh EC20; 0% = ACh EC20, 100% = maximal ACh; 360,000 tested, 0.4% active;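 active means activation above its plate's cutoff, the mean activation of sample wells plus 3 SD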
M5 ag: agonists of human muscarinic M5 receptor (CHRM5); P08912; CHO-K1 hM5 cells, Fluo-8 calcium fluorescence; 0% DMSO wells, 100% maximal acetylcholine response; activation, % at 3 µM; 360,000 tested, 0.19% active; AID 624037;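 active means activation above the run's mean over test compounds plus 3 SD, cut at about 23% in these data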;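 further: signal is peak over basal fluorescence ratio across the kinetic read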
CHRM4 agonist: CHRM4 agonism in calcium assay; P08173; activation, % at 3 µM; 360,000 tested, 0.14% active; CHO-K1 hM4/Gqi5, Fluo-8 calcium fluorescence; vehicle 0%, full acetylcholine response 100%;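 active means activation above the run mean over all test wells plus 3 SD, cut at about 32% in these data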;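 further: peak over basal fluorescence ratio per well then scaled between controls; 0% = DMSO wells and 100% = acetylcholine at EC100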
M5 PAM: potentiates acetylcholine response at human M5 receptor. 360,000 tested, 0.3% active. CHO-K1 hM5, Fluo-8 calcium, ACh EC20 PAM; 0% = ACh EC20, 100% = ACh EC100. P08912. activation, % at 3 µM. AID 624038;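 active means activation above the run cutoff, the mean activation of all test compounds plus 3 SD, cut at about 18% in these data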
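Measured by: Fluo-8 calcium fluorescence; material: human M5 receptor in CHO-K1 cells; schedule: Post-acetylcholine fluorescence recording 140 s; benchmarks: low control EC20 acetylcholine (0%), high control EC100 acetylcholine (100%); read-out: Max/basal fluorescence ratio as % of EC20–EC100 ACh window; compound: single dose, 3 µM nominal final test concentration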
* marks the source's active call; other numbers are inactive results; · = no result given. The list is not random: actives were taken first. Their share in the collection is about 1.8%.

SMILES | CHRM5 antagonist | M4 antag | CHRM4 PAM | M5 ag | CHRM4 agonist | M5 PAM
CCOC(=O)Cn1c(=O)oc2cc(S(=O)(=O)NCCc3ccc(C)cc3)ccc21 | 5.0 | -4.3 | -5.9 | 3.0 | 6.8 | -5.7
Nc1nc(N2CCN(c3ccccn3)CC2)nc2ccccc12 | 12.6 | 27.5* | -18.3 | -8.0 | 1.8 | -10.3
Cn1nc(C(F)(F)F)c(-c2ccc(F)cc2)c1NC(=O)Nc1ccc(F)cc1 | 32.9* | 9.8 | -13.6 | -1.5 | 14.7 | -22.6
COCCCOc1cc(NCc2ccccc2)c2ncn(C(C)C)c2c1 | 0.7 | -13.3 | 12.1 | 1.5 | -0.3 | 7.1
Cc1cc(N2CCOCC2)ccc1/C=C\[N+](=O)[O-] | 30.8* | 19.6 | -7.2 | 15.9 | 6.1 | 2.4
Cc1csc(=O)n1CC(=O)Nc1ccc(Cl)c(Cl)c1 | 7.6 | 7.6 | -7.0 | 0.2 | 3.1 | -7.5
Cc1ccc(NS(=O)(=O)c2ccc(-n3cccn3)cc2)cc1F | 13.5 | 7.1 | -3.5 | 5.0 | 11.9 | -5.5
O=C1CSC(c2ccccc2F)N1c1ccccc1F (stereo not given) | 5.3 | 8.4 | 4.7 | -5.0 | -0.5 | -1.6
O=C(/C=C/c1c(F)cccc1Cl)NCCCN1CCOCC1 | 6.9 | 3.1 | 16.5* | -3.6 | 0.6 | 2.2
NS(=O)(=O)c1ccc(NC(=O)C2C3C=CC(C3)C2C(=O)O)cc1 (stereo not given) | -9.7 | -6.5 | 9.6 | 3.8 | 0.5 | 18.5*
Nc1nc(NCCOCCO)nc(NC2CCCCC2)c1[N+](=O)[O-] | 27.6* | 3.4 | 3.4 | 5.5 | 1.7 | -4.3
COc1cc(C2C(C#N)=C(N)OC3=C2C(=O)CC(C)(C)C3)cc2c1OCO2 (stereo not given) | -0.2 | -15.7 | -9.8 | -7.5 | 0.6 | 4.5
Cc1nnc(NC(=O)C2CSC3(C)CCC(=O)N23)s1 (stereo not given) | -0.2 | 0.6 | 2.8 | -0.8 | 0.3 | -5.6
C[C@@H]1CCCCO[C@H](CN(C)Cc2ccc(C(=O)O)cc2)[C@@H](C)CN([C@H](C)CO)C(=O)c2cc(NC(=O)CCC(F)(F)F)ccc2O1 | -3.6 | 4.9 | -2.2 | 2.3 | 0.5 | -4.2
CC(C)(O)C#Cc1ccc(CN2CCN(C3CCCCC3)C(CCO)C2)s1 (stereo not given) | -1.6 | 26.6* | -22.0 | -8.4 | 0.1 | 3.6
Cc1ccc(S(=O)(=O)n2c(N)nc3ccccc32)cc1 | 76.0* | 86.4* | -17.8 | -22.7 | 3.4 | -37.4
COc1ccc(NC(=O)CCCN2C(=O)CN(C)C2=O)cc1Cl | 2.5 | 4.4 | 1.1 | 2.6 | 0.5 | -2.4
COc1cccc(NC(=S)N(Cc2ccc(C(=O)O)cc2)Cc2ccc(OC)c(OC)c2)c1 | -3.0 | 8.8 | 19.7* | 3.1 | 1.0 | 2.9
CCOc1ccc(NC(=O)C2CCN(C(=O)C3CC(=O)N(c4ccc(C)cc4)C3)CC2)cc1 (stereo not given) | -2.5 | -7.6 | 19.3* | -3.0 | 1.1 | 1.8
CC(C)Oc1cccc(C(=O)NC(=S)Nc2ccc(N3CCN(C)CC3)cc2)c1 | 14.9 | 38.6* | -53.6 | -19.4 | 6.6 | -35.8
Clc1cccc(-c2ccc3nccn3c2)c1Cl | -1.2 | -4.6 | -1.5 | -1.3 | 1.6 | -7.4
CN(C)c1cc[n+](Cc2c(Cl)cccc2Cl)cc1 | 55.0* | 60.6* | -34.4 | -6.1 | 0.8 | -20.2
Cc1ccc(CN2CCC(CNC(=O)C3CCCN(c4ncnc5c4nc4n5CCCCC4)C3)CC2)cc1 (stereo not given) | 1.5 | 38.4* | -26.0 | -11.5 | 0.9 | -1.9
CCCN1CN(Cc2ccccc2)CC2=C1CC(C)(C)CC2=O | -16.3 | -0.5 | 6.4 | -1.6 | 0.7 | 7.3
CCCn1c(SCC(=O)N(CC)c2c(N)n(Cc3ccccc3)c(=O)[nH]c2=O)nnc1-c1ccncc1 | -1.0 | -31.4 | 6.0 | -3.0 | 1.8 | 9.7
SMILES | CHRM5 antagonist | M4 antag | CHRM4 PAM | M5 ag | CHRM4 agonist | M5 PAM
CC(=O)OCCCCCCCCCCC[N+]1(C)CCCCC1 | 11.2 | 55.9* | -24.1 | -15.5 | 0.6 | -19.7
O=C(Nc1ccccc1)Nc1cc(OCC(F)(F)F)cc(OCC(F)(F)F)c1 | 47.2* | 9.9 | -15.5 | 1.0 | 11.9 | -18.4
CCCCNc1c(-c2ccc(OC)c(SC(C)CC)c2)nc2cnccn12 (stereo not given) | 20.6 | -1.2 | -3.2 | -6.4 | 4.9 | -21.4
O=[N+]([O-])c1ccc(N2CCOCC2)cc1O | -3.7 | 1.4 | -5.3 | 3.7 | 0.9 | 13.2
O=C(Cn1c(=O)sc2ccccc21)Nc1ccc(O)cc1 | -12.2 | -14.5 | 24.1* | -1.1 | 2.2 | 6.5
NC(=O)C(c1ccccc1)C1CCCC1 (stereo not given) | -11.4 | -1.5 | 4.8 | -1.3 | 1.2 | -3.5
CC(C)OC(=O)CSc1nc(N2CCOCC2)c2c(c1C#N)CC(C)(C)OC2 | 15.0 | -3.1 | -0.2 | -1.5 | 0.2 | -2.9
c1ccc(Nc2cccc3ccccc23)cc1 | 0.8 | -18.1 | 4.0 | -1.3 | -0.8 | -5.1
CCN(CC(=O)Nc1ccc(NC(C)=O)cc1)C(=O)c1ccc(N(C)S(=O)(=O)c2ccc(C)cc2)cc1 | 10.0 | 0.5 | -2.0 | -1.6 | 0.9 | 0.9
Oc1c(Cl)cc(Cl)cc1CNc1ccccn1 | 12.6 | 4.0 | -5.1 | -12.8 | 0.8 | -14.4
NC(=O)COC(=O)CC12CC3CC(CC(C3)C1)C2 | 3.7 | 5.6 | -3.3 | -2.3 | -0.2 | 3.3
Cc1ccc(C)c(Cn2nnc(C(=O)Nc3ccc4c(c3)OCCO4)c2N)c1 | 5.9 | -4.1 | 6.8 | 36.2* | 22.9 | 2.3
O=C(Nc1ccc(OC(F)F)c(Cl)c1)c1cccc(OC(F)F)c1 | 39.6* | 9.7 | -21.4 | -5.1 | 6.9 | -21.8
CC(=O)N1CCN(Cc2cc(=O)oc3ccccc23)CC1 | 9.8 | 3.6 | -4.7 | 1.0 | 0.1 | -5.9
N#C/C(=C/c1ccc(N2CCOCC2)o1)c1ccc(Br)cc1 | 19.1 | 36.2* | -13.7 | 5.7 | 11.6 | -9.9
CC1CC1c1ccc(/C=C(\C#N)C(=O)Nc2cc(Cl)ccc2Cl)o1 (stereo not given) | -4.1 | -6.1 | 20.8* | 1.4 | 1.0 | 9.4
Cc1cc(C)cc(N(CCC#N)C(=O)CSC2=Nc3ccccc3C3CC=NN23)c1 (stereo not given) | -2.6 | 5.2 | -4.6 | 24.0* | 9.3 | 13.5
CC1CCN(c2nc3ccccc3n2CC(=O)c2ccccc2)CC1 | 5.5 | 58.4* | -26.1 | -8.4 | 0.8 | -16.6

Bioassay records deposited in PubChem BioAssay by The Scripps Research Institute Molecular Screening Center.
